In ChEMBL document CHEMBL1158960, “Constituents of leguminous plants, XIII. New triterpenoid saponins from Wistaria brachybotrys” (J Nat Prod, 1991):

Experiments:
Type in all cases: cell-based
[1] = Cytotoxicity against human Raji cells assessed as cell viability at 500 molar ratio; details: read-out: Activity
Method in brief: (§1)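 Raji cells exposed to TPA (20 ng = 32 pmol) together with test triterpenoid, dosed as mol ratio to TPA; viability of Raji cells recorded alongside EBV-EA assay, given as percentage.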

[2] = Cytotoxicity against human Raji cells assessed as cell viability at 10 molar ratio; details: read-out: Activity; method in brief: as §1
Raji [3] = experiment: Inhibition of 12-O-tetradecanoylphorbol-13-acetate-induced EBV-early antigen activation in human Raji cells at 500 molar ratio after 48 hrs relative to TPA; details: human gammaherpesvirus 4
Method in brief: (§2)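 EBV-EA activation induced in Raji cells by TPA (20 ng = 32 pmol); test triterpenoid dosed as mol ratio to TPA. Results expressed relative to positive control set at 100%, averages of three determinations ± SD.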

Raji [4] = experiment: Inhibition of 12-O-tetradecanoylphorbol-13-acetate-induced EBV-early antigen activation in human Raji cells at 1000 molar ratio after 48 hrs relative to TPA; parameters: scale not given: the % may be the effect or the level left; details: human gammaherpesvirus 4; method in brief: as §2
[5] = Cytotoxicity against human Raji cells assessed as cell viability at 1000 molar ratio; details: read-out: Activity; method in brief: as §1
Raji [6] = experiment: Inhibition of 12-O-tetradecanoylphorbol-13-acetate-induced EBV-early antigen activation in human Raji cells at 100 molar ratio after 48 hrs relative to TPA; parameters: scale not given: the % may be the effect or the level left; details: human gammaherpesvirus 4; method in brief: as §2
Raji [7] = experiment: Inhibition of 12-O-tetradecanoylphorbol-13-acetate-induced EBV-early antigen activation in human Raji cells at 10 molar ratio after 48 hrs relative to TPA; parameters: scale not given: the % may be the effect or the level left; details: human gammaherpesvirus 4; method in brief: as §2
[8] = Cytotoxicity against human Raji cells assessed as cell viability at 100 molar ratio; details: read-out: Activity; method in brief: as §1

Row | SMILES | viability at 500 molar ratio [1] | viability at 10 molar ratio [2] | EBV-EA activation remaining (% of TPA control) (Raji [3]) | Activity (Raji [4]) | viability at 1000 molar ratio [5] | Activity (Raji [6]) | Activity (Raji [7]) | viability at 100 molar ratio [8]
1 | COC(=O)[C@H]1O[C@@H](O[C@H]2CC[C@@]3(C)[C@@H](CC[C@]4(C)[C@@H]3CC=C3[C@@H]5CC(C)(C)CC(=O)[C@]5(C)CC[C@]34C)[C@@]2(C)CO)[C@H](O[C@@H]2O[C@H](CO)[C@H](O)[C@H](O)[C@H]2O[C@@H]2O[C@@H](C)[C@H](O)[C@@H](O)[C@H]2O)[C@@H](O)[C@@H]1O [DEHYDROSOYASAPONIN I] | > 80% | > 80% | 67.8% | 50.3% | 60% | 88.5% | 100% | > 80%
2 | CC1(C)CC(=O)[C@]2(C)CC[C@]3(C)C(=CC[C@@H]4[C@@]5(C)CC[C@H](O)[C@](C)(CO)[C@@H]5CC[C@]43C)[C@@H]2C1 [SOYASAPOGENOL E] | > 80% | > 80% | 0% | 0% | > 80% | 43.9% | 89.5% | > 80%
3 | COC(=O)[C@H]1O[C@@H](O[C@H]2CC[C@@]3(C)[C@@H](CC[C@]4(C)[C@@H]3CC=C3[C@@H]5CC(C)(C)CC(=O)[C@]5(C)CC[C@]34C)[C@@]2(C)CO)[C@H](O[C@@H]2OC[C@@H](O)[C@H](O)[C@H]2O[C@@H]2O[C@@H](C)[C@H](O)[C@@H](O)[C@H]2O)[C@@H](O)[C@@H]1O [WISTARIASAPONIN D] | > 80% | > 80% | 51% | 0% | 10% | 86.1% | 92.8% | > 80%
4 | COC(=O)[C@H]1O[C@@H](O[C@H]2CC[C@@]3(C)[C@@H](CC[C@]4(C)[C@@H]3CC=C3[C@@H]5C[C@@](C)(C(=O)OC)C[C@@H](OC(C)=O)[C@]5(C)CC[C@]34C)[C@@]2(C)CO)[C@H](O[C@@H]2OC[C@@H](O)[C@H](O)[C@H]2O[C@@H]2O[C@@H](C)[C@H](O)[C@@H](O)[C@H]2O)[C@@H](O)[C@@H]1O [WISTARIASAPONIN G] | 10% | > 80% | 15.4% | – | 0% | 62.6% | 79.7% | > 80%
